The values below come from ChEMBL document CHEMBL3421541, “Benzaldehyde Schiff bases regulation to the metabolism, hemolysis, and virulence genes expression in vitro and their structure-microbicidal activity relationship” (2015).

Assay [1] relates to Bacillus subtilis. Briefly: Downregulation of yqhB gene expression in Bacillus subtilis at 50 umol/L after 8 hrs by real-time RT-PCR analysis relative to control. Type of assay: functional, organism-based. Put shortly: (§1)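 B. subtilis ATCC 6051 at 2×10^7 CFU/mL in LB was exposed to 50 µmol/L compound, or LB alone, for 8 h at 37 °C. Total RNA was analysed by TaqMan real-time RT-PCR or semi-quantitative RT-PCR, normalised to 16sRNA. Fold change is versus time-matched medium-only cultures, with data pooled from three experiments.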
For orientation: In qPCR the cycle at which signal appears reflects the starting amount.

The subject of assay [2] is Bacillus subtilis. Nature of the assay: Downregulation of yhdT gene expression in Bacillus subtilis at 50 umol/L after 8 hrs by real-time RT-PCR analysis relative to control. Type of assay: functional, organism-based. In short, it runs like this: as §1
Assay [3] deals with Bacillus subtilis. Nature of the assay: Downregulation of yugS gene expression in Bacillus subtilis at 50 umol/L after 8 hrs by real-time RT-PCR analysis relative to control. Type of assay: functional, organism-based. Put shortly:
as §1

Assay [4] concerns Bacillus subtilis. Briefly: Downregulation of yqhC gene expression in Bacillus subtilis at 50 umol/L after 8 hrs by semi-quantitative RT-PCR analysis relative to control. Type of assay: functional, organism-based. Put shortly: as §1
Assay [5] relates to Bacillus subtilis. Nature of the assay: Downregulation of yhdP gene expression in Bacillus subtilis at 50 umol/L after 8 hrs by semi-quantitative RT-PCR analysis relative to control. The class given is functional, organism-based. Put shortly: as §1
The subject of assay [6] is Escherichia coli. Briefly: Antibacterial activity against Escherichia coli assessed as growth inhibition at 100 umol/L after 8 hrs by ELISA plate reader analysis relative to control. Type of assay: functional. The following applies: read-out: GI. In short, it runs like this:
(§2)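 Bacteria were seeded at 1×10^5 CFU/mL in LB, and compound was added to 100 µmol/L final. Compounds came from DMSO stock, with DMSO ≤1% (v/v) final. Cultures were shaken at 37 °C for 8 h and read at OD450. Inhibition % = (OD vehicle control − OD sample)/OD vehicle control × 100. Values are the mean of three independent experiments.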

Assay [7] relates to Bacillus subtilis. Nature of the assay: Downregulation of yqhB gene expression in Bacillus subtilis at 50 umol/L after 8 hrs by semi-quantitative RT-PCR analysis relative to control. Type of assay: functional, organism-based. In short, it runs like this: as §1
For assay [8], the system named is Bacillus subtilis. Briefly: Downregulation of yhdP gene expression in Bacillus subtilis at 50 umol/L after 8 hrs by real-time RT-PCR analysis relative to control. Type of assay: functional, organism-based. Put shortly: as §1
Assay [9] relates to Bacillus subtilis. Nature of the assay: Antibacterial activity against Bacillus subtilis assessed as lowest concentration required to reduce growth by 1% after 8 hrs by ELISA plate reader analysis relative to control. Type of assay: functional. In short, it runs like this: (§3)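 MBC was found by broth microdilution. Inocula of 1×10^5 CFU/mL in LB were shaken at 37 °C with a series of compound concentrations, then read at OD450. MBC was defined as the lowest concentration reducing growth by 1% versus the inoculum control. Three independent experiments were run.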

The subject of assay [10] is Bacillus subtilis. Nature of the assay: Downregulation of yqhC gene expression in Bacillus subtilis at 50 umol/L after 8 hrs by real-time RT-PCR analysis relative to control. Type of assay: functional, organism-based. In short, it runs like this:
as §1

Assay [11] deals with Bacillus subtilis. Nature of the assay: Antibacterial activity against Bacillus subtilis assessed as growth inhibition at 100 umol/L after 8 hrs by ELISA plate reader analysis relative to control. The class given is functional. The following applies: read-out: GI. Put shortly:
as §2

Assay [12] deals with Bacillus subtilis. Nature of the assay: Downregulation of yugS gene expression in Bacillus subtilis at 50 umol/L after 8 hrs by semi-quantitative RT-PCR analysis relative to control. Type of assay: functional, organism-based. In short, it runs like this:
as §1

The subject of assay [13] is Bacillus subtilis. Nature of the assay: Downregulation of yhdT gene expression in Bacillus subtilis at 50 umol/L after 8 hrs by semi-quantitative RT-PCR analysis relative to control. Type of assay: functional, organism-based. Put shortly:
as §1

The subject of assay [14] is Staphylococcus aureus. Briefly: Antibacterial activity against Staphylococcus aureus assessed as growth inhibition at 100 umol/L after 8 hrs by ELISA plate reader analysis relative to control. The following applies: read-out: GI. The class given is functional. In short, it runs like this:
as §2

In assay [15] the test system is Staphylococcus aureus. Briefly: Antibacterial activity against Staphylococcus aureus assessed as lowest concentration required to reduce growth by 1% after 8 hrs by ELISA plate reader analysis relative to control. The class given is functional. In short, it runs like this:
as §3

Assay [16] has as its system Escherichia coli. Briefly: Antibacterial activity against Escherichia coli assessed as lowest concentration required to reduce growth by 1% after 8 hrs by ELISA plate reader analysis relative to control. Type of assay: functional. Put shortly:
as §3

Assay [17] deals with Escherichia coli. Nature of the assay: Downregulation of tsh gene expression in Escherichia coli at 50 umol/L after 8 hrs by semi-quantitative RT-PCR analysis relative to control. Type of assay: functional, organism-based. Put shortly: (§4)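 E. coli at 2×10^7 CFU/mL in LB was exposed to 50 µmol/L compound, or LB alone, for 8 h at 37 °C. Total RNA was then analysed by TaqMan real-time RT-PCR or semi-quantitative RT-PCR. Transcripts were normalised to gapA. Fold change is relative to time-matched medium-only cultures.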

Assay [18] deals with Escherichia coli. Briefly: Downregulation of IroD gene expression in Escherichia coli at 50 umol/L after 8 hrs by real-time RT-PCR analysis relative to control. The class given is functional, organism-based. Put shortly:
as §4

Assay [19] has as its system Escherichia coli. Nature of the assay: Downregulation of cysB gene expression in Escherichia coli at 50 umol/L after 8 hrs by semi-quantitative RT-PCR analysis relative to control. Type of assay: functional, organism-based. Put shortly:
as §4

Assay [20] concerns Escherichia coli. Briefly: Downregulation of tsh gene expression in Escherichia coli at 50 umol/L after 8 hrs by real-time RT-PCR analysis relative to control. Type of assay: functional, organism-based. In short, it runs like this:
as §4

The test system of assay [21] is Escherichia coli. Nature of the assay: Downregulation of IroD gene expression in Escherichia coli at 50 umol/L after 8 hrs by semi-quantitative RT-PCR analysis relative to control. Type of assay: functional, organism-based. In short, it runs like this:
as §4

Assay [22] deals with Escherichia coli. Nature of the assay: Downregulation of cysB gene expression in Escherichia coli at 50 umol/L after 8 hrs by real-time RT-PCR analysis relative to control. The class given is functional, organism-based. Put shortly:
as §4

The MBC is the lowest tested concentration that kills the bacteria rather than only halting them.

Structures are written as SMILES. ≈ marks a conversion by molar mass, not a printed value. Calls of active or inactive are those of the source.

Turning to `O=C(COc1ccc(Cl)cc1)N/N=C/c1cc(Cl)ccc1O`, the outcome in assay [1], in [2], in assay [3], in [4], in assay [5] and in assay [7] was Active. Further, the outcome in assay [8], in assay [10], in assay [12] and in [13] was Active. The inhibition of growth at 100 µM turned out to be 3.08% in assay [6] and 83.2% in [11]. In addition, in assay [9], the MBC is 10.8 µM (≈ 3.66 µg/mL).
Consider `O=C(COc1ccc(Cl)cc1)N/N=C/c1cc([N+](=O)[O-])ccc1O`, for which the result in assay [1], in [2], in assay [3], in assay [4], in assay [5] and in assay [7] was Active. For the same compound, the outcome in [8], in [10], in [12] and in assay [13] was Active. Also, the inhibition of growth at 100 µM in [14] was 1.39%; in assay [11], 96.4%. Besides, the minimum bactericidal concentration (MBC) in assay [9] turned out to be 2.8 µM (≈ 0.979 µg/mL).
`COc1ccc(CC(=O)N/N=C/c2cc([N+](=O)[O-])ccc2O)cc1`: in [6], the inhibition of growth at 100 µM was determined as 5.57%.
As for `CN[C@@H]1[C@H](O[C@H]2[C@H](O[C@H]3[C@H](O)[C@@H](O)[C@H](N=C(N)N)[C@@H](O)[C@@H]3N=C(N)N)O[C@@H](C)[C@]2(O)C=O)O[C@@H](CO)[C@H](O)[C@H]1O` [STREPTOMYCIN], the MBC in assay [15] is 1.3 µM (≈ 0.756 µg/mL); in assay [9], 2.1 µM (≈ 1.22 µg/mL). Moreover, the results for the inhibition of growth at 100 µM in assay [14] and in [11] were 97% and 94.1%, respectively.
In the case of `CC1(C)S[C@@H]2[C@H](NC(=O)[C@H](N)c3ccccc3)C(=O)N2[C@H]1C(=O)O` [AMPICILLIN], in assay [6], the inhibition of growth at 100 µM is 99.3%. In [16], the MBC is 1.8 µM (≈ 0.629 µg/mL).
Regarding `O=C(O)[C@H](Cc1ccc(O)cc1)/N=C/c1ccccc1O`, the outcome in assay [17], in assay [18], in assay [19], in [20], in assay [21] and in assay [22] was Active. Moreover, the inhibition of growth at 100 µM in [6] is 96%; in assay [11] it was 4.38%. The MBC in [16] was 1.6 µM (≈ 0.456 µg/mL).
For the compound `O=C(N/N=C/c1ccccc1O)c1ccccc1O`, in assay [6], the inhibition of growth at 100 µM was 11.8%.
As for `O=C(O)[C@H](Cc1ccccc1)/N=C/c1ccccc1O`, the inhibition of growth at 100 µM in assay [6] is 22.7%.
